The record followed here is ChEMBL document CHEMBL4732238, “Synthesis, biological evaluation, and structure-activity relationships of new tubulin polymerization inhibitors based on 5-amino-1,2,4-triazole scaffold” (Bioorg Med Chem Lett, 2021).

The subject of assay [1] is HeLa. Nature of the assay: Antiproliferative activity against human HeLa cells assessed as cell growth inhibition at 100 uM by MTT assay relative to control. To be noted: read-out: GI. Type of assay: functional. In short, it runs like this:
(§1)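 Five human lines (MCF-7, HeLa, A549, PC-3, Panc-1) exposed to a single 100 μM concentration. Viability read by MTT. Results expressed as […] versus untreated control cells.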
(In general: Tetrazolium assays rely on reduction of a dye to a coloured formazan, in cell work by metabolically active cells.)

Another assay deals with A549. Nature of the assay: Antiproliferative activity against human A549 cells assessed as cell growth inhibition at 100 uM by MTT assay relative to control. In kind it is functional. To be noted: read-out: GI. In short, it runs like this: as §1
Assay [2] deals with PANC-1. Nature of the assay: Antiproliferative activity against human PANC-1 cells assessed as cell growth inhibition at 100 uM by MTT assay relative to control. To be noted: read-out: GI. In kind it is functional. In a few lines:
as §1

The test system of a further assay is PC-3. Nature of the assay: Antiproliferative activity against human PC-3 cells assessed as cell growth inhibition at 100 uM by MTT assay relative to control. Type of assay: functional. To be noted: read-out: GI. In a few lines: as §1
The test system of assay [3] is MCF7. Nature of the assay: Antiproliferative activity against human MCF7 cells assessed as cell growth inhibition at 100 uM by MTT assay relative to control. Type of assay: functional. To be noted: read-out: GI. In short, it runs like this:
as §1

The next assay has as its system K562. As to the kind of experiment: Antiproliferative activity against human K562 cells assessed as cell growth inhibition by MTT assay. In kind it is functional, cell-based.
Assay [4] deals with HeLa. Nature of the assay: Antiproliferative activity against human HeLa cells assessed as cell growth inhibition by MTT assay. Type of assay: functional, cell-based. In a few lines: (§2)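 MTT antiproliferation readout. […] Mean ± SD from three independent experiments.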
In assay [5] the test system is PANC-1. As to the kind of experiment: Antiproliferative activity against human PANC-1 cells assessed as cell growth inhibition by MTT assay. In kind it is functional, cell-based. In a few lines:
as §2

Assay [6] has as its system MCF7. As to the kind of experiment: Antiproliferative activity against human MCF7 cells assessed as cell growth inhibition by MTT assay. Type of assay: functional, cell-based. In short, it runs like this:
as §2

In the next assay the target is Tubulin (Homo sapiens) (UniProt P68371+Q9H4B7+P0DPH7+P68366+Q13509+Q71U36+P04350+Q3ZCM7+P07437+P68363+Q9BQE3+Q6PEY2+Q13885+Q9BVA1+Q9BUF5). As to the kind of experiment: Inhibition of tubulin (unknown origin) polymerization at 10 uM measured every 1 min over 20 mins by fluorescence assay relative to control. In kind it is protein-complex assay. In a few lines: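 Tubulin in reaction buffer incubated at 37 °C with test agent at final 10 μM; control 1% DMSO. Polymerization followed at 340 nm, read every minute over 20 min. Run three times.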

With `COc1cc(-c2nc(N)n(Cc3ccc(Cl)cc3)n2)cc(OC)c1OC`, the inhibition of growth at 100 µM was 55% in the assay on HeLa [1]; 38% with A549; 39% with PANC-1 [2]; 48% with PC-3; 49% in the assay on MCF7 [3].
As a reminder, the IC50 is the midpoint of a concentration-inhibition curve. On to `COc1cc(-c2nc(N)n(CC(=O)c3cccc(Br)c3)n2)cc(OC)c1OC`, for which the inhibition of growth at 100 µM was 66% with HeLa [1], 35% with A549, 51% with PANC-1 [2] and 59% in the assay on MCF7 [3]. For the same compound, the half-inhibitory concentration (IC50) in the assay with K562 is greater than 100 µM; in the assay on HeLa [4], 58.2 µM; with PANC-1 [5], 79.6 µM; in the assay on MCF7 [6], 68.4 µM.
For the compound `COc1ccc(NC(=O)Cn2nc(-c3cc(OC)c(OC)c(OC)c3)nc2N)cc1OC`, the inhibition of growth at 100 µM with HeLa [1] is 41%; with A549, 22%; in the assay on PANC-1 [2], 14%; in the assay with PC-3 it was 42%; in the assay on MCF7 [3], 12%.
Turning to `COc1cc(-c2nc(N)n(Cc3cccc(C#N)c3)n2)cc(OC)c1OC`, the inhibition of growth at 100 µM in the assay with HeLa [1] came to 28%; in the assay with A549, 30%; in the assay on PANC-1 [2] it was 6%; in the assay on MCF7 [3], 43%.
In the case of `COc1cc(-c2nc(N)n(CC(=O)c3ccc(F)c(F)c3)n2)cc(OC)c1OC`, the inhibition of growth at 100 µM in the assay on HeLa [1] worked out at 31%; with A549, 14%; in the assay on PANC-1 [2] it was 52%; in the assay with PC-3, 28%; with MCF7 [3] it was 48%.
As to `CCc1ccc(NC(=O)Cn2nc(-c3cc(OC)c(OC)c(OC)c3)nc2N)cc1`, the inhibition of growth at 100 µM in the assay with HeLa [1] is 12%; in the assay on A549, 27%; with PC-3 it was 40%; in the assay with MCF7 [3] it was 31%.
In general, inhibition refers to the percentage by which the read-out fell short of the control. Read a low inhibition as little suppression. For the compound `CCCc1ccc(NC(=O)Cn2nc(-c3cc(OC)c(OC)c(OC)c3)nc2N)cc1`, the inhibition of growth at 100 µM was determined as 75% in the assay with HeLa [1]; 37% in the assay on A549; 91% in the assay with PANC-1 [2]; 61% in the assay with PC-3; 70% in the assay on MCF7 [3]. Besides, the IC50 in the assay on K562 was found to be 41.1 µM; in the assay on HeLa [4], 56.1 µM; in the assay with PANC-1 [5] it was 20 µM; in the assay on MCF7 [6], 44.7 µM. For the same compound, the inhibition at Tubulin (Homo sapiens) turned out to be 14%.
With `COc1cc(-c2nc(N)n(CC(=O)Nc3cccc(C)c3)n2)cc(OC)c1OC`, the inhibition of growth at 100 µM is 18% in the assay on HeLa [1]; 34% in the assay on A549; 10% with PANC-1 [2]; 50% in the assay on PC-3; 23% in the assay on MCF7 [3].
With `COc1cc(-c2nc(N)n(CC(=O)c3ccc(Cl)cc3)n2)cc(OC)c1OC`, the inhibition of growth at 100 µM with HeLa [1] is 38%; with A549, 26%; in the assay on PANC-1 [2], 6%; in the assay with PC-3, 26%.
On to `COc1cc(-c2nc(N)n(CC(=O)c3ccc(C)cc3)n2)cc(OC)c1OC`, for which the inhibition of growth at 100 µM came to 70% in the assay with HeLa [1], 17% in the assay with PANC-1 [2], 35% with PC-3 and 53% with MCF7 [3]. The IC50 is 33 µM in the assay with K562, 54 µM in the assay on HeLa [4], greater than 100 µM in the assay with PANC-1 [5] and 53 µM in the assay on MCF7 [6]. The compound also gave an inhibition at Tubulin (Homo sapiens) of 42%.
As for `COc1cc(-c2nc(N)n(CC(=O)Nc3ccc(C)cc3F)n2)cc(OC)c1OC`, the inhibition of growth at 100 µM in the assay on HeLa [1] is 32%; in the assay with A549, 12%; in the assay on PANC-1 [2], 22%; in the assay on PC-3, 25%; with MCF7 [3], 21%.
The matching figures for `COc1cc(-c2nc(N)n(Cc3ccccc3F)n2)cc(OC)c1OC`: 33%, 24%, 5%, 35% and 33%.
On to `COc1cc(-c2nc(N)n(CC(=O)Nc3ccc(Cl)cc3)n2)cc(OC)c1OC`, for which the inhibition of growth at 100 µM in the assay on HeLa [1] amounted to 30%; in the assay on A549, 22%; in the assay with PANC-1 [2] it was 12%; in the assay with PC-3, 14%; in the assay with MCF7 [3] it was 37%.
On to `COc1cc(-c2nc(N)n(Cc3cc(OC(F)(F)F)cc(OC(F)(F)F)c3)n2)cc(OC)c1OC`, for which the inhibition of growth at 100 µM with HeLa [1] was 73%; with A549, 6%; in the assay on PANC-1 [2], 71%; in the assay with PC-3 it was 36%; with MCF7 [3] it was 55%. Further, the IC50 was 31.5 µM in the assay with K562, 53.1 µM in the assay on HeLa [4], 73 µM in the assay with PANC-1 [5] and greater than 100 µM with MCF7 [6].
In the case of `COc1ccc(/C=C\c2cc(OC)c(OC)c(OC)c2)cc1O` [COMBRETASTATIN A4], the IC50 in the assay with K562 was determined as 0.61 µM; with HeLa [4], 0.0047 µM; in the assay with MCF7 [6] it was 0.17 µM.
In the case of `COc1ccc(NC(=O)Cn2nc(-c3cc(OC)c(OC)c(OC)c3)nc2N)cc1`, the inhibition of growth at 100 µM in the assay with HeLa [1] is 30%; in the assay with A549 it was 9%; in the assay with PC-3 it was 33%; in the assay with MCF7 [3] it was 50%.
On the same counts, the results for `COc1cccc(C(=O)Cn2nc(-c3cc(OC)c(OC)c(OC)c3)nc2N)c1` are 27%, 20%, 37% and 30%.
For `COc1cc(-c2nc(N)n(CC(=O)Nc3ccc(C(C)C)cc3)n2)cc(OC)c1OC`, the inhibition of growth at 100 µM with HeLa [1] is 45%; in the assay on PANC-1 [2], 22%; in the assay with PC-3 it was 37%; in the assay on MCF7 [3] it was 8%.
As for `COc1cc(-c2nc(N)n(CC(=O)Nc3ccc(C)cc3)n2)cc(OC)c1OC`, the inhibition of growth at 100 µM was 35% in the assay with HeLa [1], 5% in the assay with PANC-1 [2] and 31% with PC-3.
For `COc1cc(-c2nc(N)n(Cc3ccc([N+](=O)[O-])cc3)n2)cc(OC)c1OC`, the inhibition of growth at 100 µM worked out at 58% with HeLa [1]; 13% in the assay with A549; 53% in the assay with PANC-1 [2]; 21% in the assay with PC-3; 52% with MCF7 [3]. In addition, the half-maximal inhibitory concentration (IC50) in the assay on K562 was greater than 100 µM; with HeLa [4] it was 57.2 µM; in the assay with PANC-1 [5] it was greater than 100 µM; in the assay on MCF7 [6], 82.1 µM.
`COc1cc(-c2nc(N)n(CC(=O)c3ccccc3)n2)cc(OC)c1OC`: the inhibition of growth at 100 µM in the assay with HeLa [1] came out at 42%; in the assay on A549 it was 15%; in the assay on PANC-1 [2], 4%; in the assay with MCF7 [3], 30%.
The matching figures for `COc1cc(-c2nc(N)n(CC(=O)Nc3ccc(C)c(C)c3)n2)cc(OC)c1OC`: 20%, 29%, 32% and 32%.
Consider `COc1cc(-c2nc(N)n(CC(=O)Nc3ccc(N(C)C)cc3)n2)cc(OC)c1OC`, for which the inhibition of growth at 100 µM in the assay with HeLa [1] was 29%; in the assay on A549, 7%; in the assay with MCF7 [3], 14%.
With `COc1cc(-c2nc(N)n(CC(=O)Nc3c(C)cc(C)cc3C)n2)cc(OC)c1OC`, the inhibition of growth at 100 µM came to 49% with HeLa [1]; 16% in the assay with A549; 32% in the assay with PANC-1 [2]; 50% in the assay on PC-3; 34% in the assay on MCF7 [3].
As to `COc1cc(-c2nc(N)n(Cc3ccc(F)cc3)n2)cc(OC)c1OC`, the inhibition of growth at 100 µM worked out at 28% in the assay with HeLa [1]; 42% in the assay with A549; 7% with PANC-1 [2]; 41% with PC-3; 34% in the assay on MCF7 [3].
On the same counts, the results for `COc1cc(-c2nc(N)n(CC(=O)c3ccc(Br)cc3)n2)cc(OC)c1OC` are 41%, 12%, 6%, 38% and 27%.
For the compound `COc1cccc(NC(=O)Cn2nc(-c3cc(OC)c(OC)c(OC)c3)nc2N)c1`, the inhibition of growth at 100 µM in the assay on HeLa [1] is 39%; with PC-3 it was 6%.
On to `COc1cc(-c2nc(N)n(CC(=O)c3ccc(F)cc3)n2)cc(OC)c1OC`, for which the inhibition of growth at 100 µM in the assay on HeLa [1] was 9%; in the assay on A549 it was 13%; in the assay on PC-3, 18%; with MCF7 [3] it was 27%.
